According to ChEMBL document CHEMBL1140118, “Design, synthesis, and structure-activity relationships of novel insulin receptor tyrosine kinase activators” (J Med Chem, 2008):
Activity calls are given as the source filed them. The calls are words filed in the database; no cut-off is given here.

Legend:
Insulin receptor = Insulin receptor (Mus musculus, UniProt P15208); experiment: Activation of insulin receptor tyrosine kinase in mouse 3T3-L1 cells assessed as increase in 2-deoxy-D-[14C]glucose transport in presence of insulin; assay type: cell-based
Outline: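 Differentiated, 16 h serum-starved 3T3-L1 adipocytes were exposed to compound plus 5.6 nM insulin (submaximal) for 30 min at 37 °C. They were then pulsed 30 min with 0.5 µCi/mL 2-deoxy-D-[14C]glucose and lysate counts were read. Four concentrations were tested in triplicate. EC50 came from nonlinear regression of untransformed data, given as mean ± SEM when n ≥ 3.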

3T3-L1 [1] = experiment: Increase in GLUT4 content in mouse 3T3-L1 cell plasma membrane at 56 uM in presence of insulin; assay type: functional
3T3-L1 [2] = experiment: Increase in insulin-stimulated glucose transport in mouse 3T3-L1 cells at >=30 uM in presence of insulin; assay type: functional, cell-based
Rattus norvegicus [3] = experiment: Reduction in blood glucose level in streptozotocin-induced hypoinsulinemic CD rat at 50 mg/kg, ip after 30 mins after glucose loading by oral glucose tolerance test; assay type: functional; set-up: scale not given: the % may be the effect or the level left
Outline: (§1)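 Male CD IGS rats (250-300 g) received streptozotocin 60 mg/kg ip and were enrolled if fed glucose was ≥250 mg/dL. On day 4 post-STZ they were fasted overnight and randomized on baseline glucose (n = 12/group). They got compound or PBS, then a 50% dextrose load by gavage (4 mL/kg). Tail blood glucose was read by glucometer, and groups were compared by unpaired t test.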

3T3-L1 [4] = experiment: Increase in glucose transport in mouse 3T3-L1 cells at 50 uM in absence of insulin; assay type: functional
Outline: (§2)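 Differentiated 3T3-L1 adipocytes (induced 72 h with dexamethasone, IBMX and insulin, then 48 h with insulin, then 4 days in normal medium) were serum-starved 16 h in 0.1% BSA. Compound was added without insulin for 30 min at 37 °C. Uptake of 0.5 µCi/mL 2-deoxy-D-[14C]glucose over 30 min was read by scintillation counting of lysates after a cold PBS rinse.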

[5] = molecular target: Insulin receptor (Homo sapiens) (UniProt P06213); experiment: Activation of human insulin receptor overexpressed in mouse 3T3-HIR cells assessed as increase in phosphotyrosine at >=18 uM in absence of insulin; assay type: cell-based
3T3-L1 [6] = experiment: Increase in glucose transport in mouse 3T3-L1 cells at 30 uM in absence of insulin; assay type: functional; outline: as §2
Rattus norvegicus [7] = experiment: Reduction in blood glucose level in streptozotocin-induced hypoinsulinemic CD rat at 1000 mg/kg, po after 30 mins after glucose loading by oral glucose tolerance test; assay type: functional; set-up: scale not given: the % may be the effect or the level left; outline: as §1
[8] = molecular target: Insulin receptor (Homo sapiens) (UniProt P06213); experiment: Activation of human insulin receptor overexpressed in mouse 3T3-HIR cells assessed as increase in phosphotyrosine at 3 uM in presence of insulin; assay type: cell-based
[9] = molecular target: Insulin receptor (Mus musculus) (UniProt P15208); experiment: Activation of insulin receptor tyrosine kinase in mouse 3T3-L1 cells assessed as increase in 2-deoxy-D-[14C]glucose transport in absence of insulin; assay type: cell-based; outline: as §2
[10] = molecular target: Insulin receptor (Homo sapiens) (UniProt P06213); experiment: Effect on autophosphorylation of human insulin receptor cytoplasmic kinase domain
Outline: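 Recombinant human IR cytoplasmic domain (200 ng) in 50 mM Tris pH 7.4 with 2 mM MnCl2, 10 mM MgCl2, 50 µM ATP and [γ-32P]ATP (10 µCi) was incubated with varied compound concentrations for 10 min at 25 °C. Incorporated label was measured by scintillation counting, either of excised SDS-PAGE bands or of TCA precipitates washed with phosphoric acid.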

Insulin receptor, sequence (P15208 28-748 limits assumed): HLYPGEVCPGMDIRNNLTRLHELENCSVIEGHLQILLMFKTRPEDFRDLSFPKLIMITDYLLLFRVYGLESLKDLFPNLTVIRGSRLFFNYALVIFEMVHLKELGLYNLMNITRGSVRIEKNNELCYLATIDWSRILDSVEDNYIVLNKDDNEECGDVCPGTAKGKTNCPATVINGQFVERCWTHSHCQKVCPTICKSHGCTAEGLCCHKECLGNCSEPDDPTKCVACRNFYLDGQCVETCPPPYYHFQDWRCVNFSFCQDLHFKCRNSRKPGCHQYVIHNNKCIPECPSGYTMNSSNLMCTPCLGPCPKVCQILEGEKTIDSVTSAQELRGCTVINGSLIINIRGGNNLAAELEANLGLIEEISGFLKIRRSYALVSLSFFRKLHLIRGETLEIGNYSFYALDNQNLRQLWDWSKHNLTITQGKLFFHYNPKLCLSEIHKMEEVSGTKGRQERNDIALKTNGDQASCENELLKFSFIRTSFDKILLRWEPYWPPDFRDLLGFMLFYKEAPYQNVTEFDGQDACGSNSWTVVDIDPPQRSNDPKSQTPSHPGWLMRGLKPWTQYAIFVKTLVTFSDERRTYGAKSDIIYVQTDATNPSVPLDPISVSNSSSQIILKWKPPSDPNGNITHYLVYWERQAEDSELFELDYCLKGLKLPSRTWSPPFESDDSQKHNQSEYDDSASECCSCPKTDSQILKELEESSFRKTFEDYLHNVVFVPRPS
Insulin receptor, sequence (P15208 753-1372 limits assumed): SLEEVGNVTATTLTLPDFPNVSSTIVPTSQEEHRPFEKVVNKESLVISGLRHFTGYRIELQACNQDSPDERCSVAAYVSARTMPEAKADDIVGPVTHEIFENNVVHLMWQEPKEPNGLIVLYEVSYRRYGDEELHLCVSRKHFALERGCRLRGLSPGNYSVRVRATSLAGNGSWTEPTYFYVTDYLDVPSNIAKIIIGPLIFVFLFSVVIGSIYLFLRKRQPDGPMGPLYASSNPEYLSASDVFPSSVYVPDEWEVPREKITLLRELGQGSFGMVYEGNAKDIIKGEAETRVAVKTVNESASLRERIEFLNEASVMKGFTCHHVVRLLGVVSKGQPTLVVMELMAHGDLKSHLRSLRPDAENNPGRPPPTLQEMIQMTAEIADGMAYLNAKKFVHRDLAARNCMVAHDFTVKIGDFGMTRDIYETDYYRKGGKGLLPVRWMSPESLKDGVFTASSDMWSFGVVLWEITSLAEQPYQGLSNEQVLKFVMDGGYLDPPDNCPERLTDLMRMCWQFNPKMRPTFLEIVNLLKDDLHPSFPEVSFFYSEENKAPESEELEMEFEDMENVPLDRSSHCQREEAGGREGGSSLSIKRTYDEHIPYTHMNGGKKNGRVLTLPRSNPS
Insulin receptor (Homo sapiens), sequence (P06213 28-758 limits assumed): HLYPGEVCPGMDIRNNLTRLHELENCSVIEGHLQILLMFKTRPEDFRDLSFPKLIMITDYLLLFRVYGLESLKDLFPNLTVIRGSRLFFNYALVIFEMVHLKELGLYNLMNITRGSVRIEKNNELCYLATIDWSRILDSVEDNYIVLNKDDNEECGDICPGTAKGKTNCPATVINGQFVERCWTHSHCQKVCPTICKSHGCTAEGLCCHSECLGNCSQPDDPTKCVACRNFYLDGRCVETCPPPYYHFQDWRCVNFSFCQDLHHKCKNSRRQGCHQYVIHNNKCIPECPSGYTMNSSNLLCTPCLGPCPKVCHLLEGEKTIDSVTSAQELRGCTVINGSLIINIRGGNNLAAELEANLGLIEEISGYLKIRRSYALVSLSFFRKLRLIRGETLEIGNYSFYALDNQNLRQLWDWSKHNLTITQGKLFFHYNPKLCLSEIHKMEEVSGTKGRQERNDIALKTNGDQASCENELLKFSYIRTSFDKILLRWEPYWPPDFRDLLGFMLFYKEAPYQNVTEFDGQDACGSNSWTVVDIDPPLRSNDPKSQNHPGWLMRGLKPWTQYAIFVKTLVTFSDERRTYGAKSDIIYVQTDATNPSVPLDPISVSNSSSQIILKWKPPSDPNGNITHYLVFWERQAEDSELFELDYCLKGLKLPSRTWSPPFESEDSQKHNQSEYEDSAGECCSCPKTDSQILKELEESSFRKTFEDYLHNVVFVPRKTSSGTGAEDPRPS
Insulin receptor (Homo sapiens), sequence (P06213 763-1382 limits assumed): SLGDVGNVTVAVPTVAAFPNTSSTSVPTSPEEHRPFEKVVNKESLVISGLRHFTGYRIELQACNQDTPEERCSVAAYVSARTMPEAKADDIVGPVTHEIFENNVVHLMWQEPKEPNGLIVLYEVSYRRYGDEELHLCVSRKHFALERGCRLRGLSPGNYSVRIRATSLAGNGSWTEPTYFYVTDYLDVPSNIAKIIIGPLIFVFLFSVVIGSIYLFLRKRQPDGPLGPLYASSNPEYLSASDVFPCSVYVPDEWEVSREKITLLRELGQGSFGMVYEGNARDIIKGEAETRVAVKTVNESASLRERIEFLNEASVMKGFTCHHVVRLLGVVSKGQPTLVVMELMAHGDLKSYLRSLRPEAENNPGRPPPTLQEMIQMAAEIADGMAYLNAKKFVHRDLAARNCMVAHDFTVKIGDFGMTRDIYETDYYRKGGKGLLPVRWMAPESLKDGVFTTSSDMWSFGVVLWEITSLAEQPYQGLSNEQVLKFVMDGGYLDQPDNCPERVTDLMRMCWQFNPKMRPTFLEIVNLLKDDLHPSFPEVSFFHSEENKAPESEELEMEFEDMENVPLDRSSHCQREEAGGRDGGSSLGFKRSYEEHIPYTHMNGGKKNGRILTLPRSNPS
Insulin receptor (Mus musculus), sequence (P15208 28-748 limits assumed): as the sequence (P15208 28-748 limits assumed) above
Insulin receptor (Mus musculus), sequence (P15208 753-1372 limits assumed): as the sequence (P15208 753-1372 limits assumed) above

Structure (SMILES)	EC50 (Insulin receptor) [µM]	further results
CC(=O)N(CCN(C(C)=O)c1ccc2ccc(S(=O)(=O)Nc3ccc(Cl)c(C(=O)O)c3)cc2c1)c1ccc2ccc(S(=O)(=O)Nc3ccc(Cl)c(C(=O)O)c3)cc2c1	> 200	–
O=C(Nc1ccc2c(O)cc(S(=O)(=O)Nc3ccccc3C(=O)O)cc2c1)Nc1ccc2c(O)cc(S(=O)(=O)Nc3ccccc3C(=O)O)cc2c1	93	–
O=C(Nc1ccc2ccc(S(=O)(=O)Nc3cccc(O)c3)cc2c1)Nc1ccc2ccc(S(=O)(=O)Nc3cccc(O)c3)cc2c1	> 200	–
O=C(Nc1ccc2ccc(C(=O)Nc3cccc(C(=O)O)c3)cc2c1)Nc1ccc2ccc(C(=O)Nc3cccc(C(=O)O)c3)cc2c1	> 200	–
O=C(Nc1ccc2c(O)cc(S(=O)(=O)Nc3cccc(CO)c3)cc2c1)Nc1ccc2c(O)cc(S(=O)(=O)Nc3cccc(CO)c3)cc2c1	> 200	–
CNC(=Nc1ccc2ccc(S(=O)(=O)Nc3ccc(Cl)c(C(=O)O)c3)cc2c1)Nc1ccc2ccc(S(=O)(=O)Nc3ccc(Cl)c(C(=O)O)c3)cc2c1	> 200	–
N#Cc1cccc(NS(=O)(=O)c2ccc3ccc(NC(=O)Nc4ccc5ccc(S(=O)(=O)Nc6cccc(C#N)c6)cc5c4)cc3c2)c1	> 200	–
O=C(Nc1ccc2c(O)cc(S(=O)(=O)Nc3cccc(C(=O)O)c3Cl)cc2c1)Nc1ccc2c(O)cc(S(=O)(=O)Nc3cccc(C(=O)O)c3Cl)cc2c1	121	–
O=C(Nc1ccc2ccc(S(=O)(=O)O)cc2c1)Nc1ccc2ccc(S(=O)(=O)Nc3ccc(Cl)c(S(=O)(=O)O)c3)cc2c1	> 200	–
O=C(Nc1ccc2ccc(C(=O)Nc3cccc(S(=O)(=O)O)c3)cc2c1)Nc1ccc2ccc(C(=O)Nc3cccc(S(=O)(=O)O)c3)cc2c1	> 200	–
O=C(Nc1ccc2ccc(S(=O)(=O)Nc3cccc([N+](=O)[O-])c3)cc2c1)Nc1ccc2ccc(S(=O)(=O)Nc3cccc([N+](=O)[O-])c3)cc2c1	> 200	–
O=C(O)c1cc(NS(=O)(=O)c2ccc3ccc(NC(=S)Nc4ccc5ccc(S(=O)(=O)Nc6ccc(Cl)c(C(=O)O)c6)cc5c4)cc3c2)ccc1Cl	162	–
O=C(Nc1ccc2c(O)cc(S(=O)(=O)Nc3cccc(C(F)(F)F)c3)cc2c1)Nc1ccc2c(O)cc(S(=O)(=O)Nc3cccc(C(F)(F)F)c3)cc2c1	> 200	–
CN(C(=O)N(C)c1ccc2ccc(S(=O)(=O)Nc3ccc(Cl)c(C(=O)O)c3)cc2c1)c1ccc2ccc(S(=O)(=O)Nc3ccc(Cl)c(C(=O)O)c3)cc2c1	> 200	–
N#CN=C(Nc1ccc2ccc(S(=O)(=O)Nc3ccc(Cl)c(C(=O)O)c3)cc2c1)Nc1ccc2ccc(S(=O)(=O)Nc3ccc(Cl)c(C(=O)O)c3)cc2c1	> 200	–
O=C(Nc1ccc2ccc(S(=O)(=O)Nc3ccccc3)cc2c1)Nc1ccc2ccc(S(=O)(=O)Nc3ccccc3)cc2c1	> 200	–
O=C(Nc1ccc2ccc(S(=O)(=O)Nc3cccc(C(=O)O)c3O)cc2c1)Nc1ccc2ccc(S(=O)(=O)Nc3cccc(C(=O)O)c3O)cc2c1	150	–
NC(=Nc1ccc2ccc(S(=O)(=O)Nc3ccc(Cl)c(C(=O)O)c3)cc2c1)Nc1ccc2ccc(S(=O)(=O)Nc3ccc(Cl)c(C(=O)O)c3)cc2c1	179	–
O=C(Nc1ccc2c(O)cc(S(=O)(=O)Nc3ccc(C(=O)O)cc3)cc2c1)Nc1ccc2c(O)cc(S(=O)(=O)Nc3ccc(C(=O)O)cc3)cc2c1	103	–
O=C(Nc1ccc2ccc(S(=O)(=O)Nc3ccc(C(=O)O)cc3)cc2c1)Nc1ccc2ccc(S(=O)(=O)Nc3ccc(C(=O)O)cc3)cc2c1	183	–
NS(=O)(=O)c1cccc(NS(=O)(=O)c2ccc3ccc(NC(=O)Nc4ccc5ccc(S(=O)(=O)Nc6cccc(S(N)(=O)=O)c6)cc5c4)cc3c2)c1	> 200	–
O=C(Nc1ccc2ccc(S(=O)(=O)O)cc2c1)Nc1ccc2ccc(S(=O)(=O)Nc3ccc(O)c(C(=O)O)c3)cc2c1	> 200	–
O=C(O)Cc1cccc(NS(=O)(=O)c2cc(O)c3ccc(NC(=O)Nc4ccc5c(O)cc(S(=O)(=O)Nc6cccc(CC(=O)O)c6)cc5c4)cc3c2)c1	> 200	–
O=C(Nc1ccc2ccc(S(=O)(=O)Nc3ccc(S(=O)(=O)O)cc3)cc2c1)Nc1ccc2ccc(S(=O)(=O)Nc3ccc(S(=O)(=O)O)cc3)cc2c1	94	–
O=C(O)c1cc(NS(=O)(=O)c2ccc3ccc(NCCNc4ccc5ccc(S(=O)(=O)Nc6ccc(Cl)c(C(=O)O)c6)cc5c4)cc3c2)ccc1Cl	> 200	–

Second part, led by results:

EC50 (Insulin receptor) [µM]	Structure (SMILES)	further results
40	O=C(Nc1ccc2ccc(S(=O)(=O)Nc3ccc([N+](=O)[O-])c(C(=O)O)c3)cc2c1)Nc1ccc2ccc(S(=O)(=O)Nc3ccc([N+](=O)[O-])c(C(=O)O)c3)cc2c1	–
56	O=C(O)c1cc(NS(=O)(=O)c2ccc3ccc(N4CCN(c5ccc6ccc(S(=O)(=O)Nc7ccc(Cl)c(C(=O)O)c7)cc6c5)C4=O)cc3c2)ccc1Cl	–
16	O=C(Nc1ccc2ccc(S(=O)(=O)Nc3ccc(Cl)c(C(=O)O)c3)cc2c1)Nc1ccc2ccc(S(=O)(=O)Nc3ccc(Cl)c(C(=O)O)c3)cc2c1	–
5	O=C(Nc1ccc2c(O)cc(S(=O)(=O)Nc3ccc(Cl)c(S(=O)(=O)[O-])c3)cc2c1)Nc1ccc2c(O)cc(S(=O)(=O)Nc3ccc(Cl)c(S(=O)(=O)[O-])c3)cc2c1.[Na+].[Na+]	Activity (3T3-L1 [1]): 85%; Activity (3T3-L1 [2]): Active; Activity (Rattus norvegicus [3]): 25%; Activity (3T3-L1 [4]): 875%; Activity [5]: Active; Activity (3T3-L1 [6]): 340%; Activity (Rattus norvegicus [7]): 32%; Activity [8]: 75%
43	O=C(Nc1ccc2c(O)cc(S(=O)(=O)Nc3cccc(C(=O)O)c3)cc2c1)Nc1ccc2c(O)cc(S(=O)(=O)Nc3cccc(C(=O)O)c3)cc2c1	–
6	O=C(Nc1ccc2ccc(S(=O)(=O)Nc3ccc(Cl)c(S(=O)(=O)O)c3)cc2c1)Nc1ccc2ccc(S(=O)(=O)Nc3ccc(Cl)c(S(=O)(=O)O)c3)cc2c1	–
73	O=C(Nc1ccc2c(O)cc(S(=O)(=O)Nc3cccc(-c4nn[nH]n4)c3)cc2c1)Nc1ccc2c(O)cc(S(=O)(=O)Nc3cccc(-c4nn[nH]n4)c3)cc2c1	–
9	O=C(Nc1ccc2ccc(S(=O)(=O)Nc3ccc(O)c(C(=O)O)c3)cc2c1)Nc1ccc2ccc(S(=O)(=O)Nc3ccc(O)c(C(=O)O)c3)cc2c1	–
91	CN(c1cccc(S(=O)(=O)O)c1)S(=O)(=O)c1ccc2ccc(NC(=O)Nc3ccc4ccc(S(=O)(=O)N(C)c5cccc(S(=O)(=O)O)c5)cc4c3)cc2c1	–
22	O=C(Nc1ccc2ccc(S(=O)(=O)Nc3cccc(S(=O)(=O)O)c3)cc2c1)Nc1ccc2ccc(S(=O)(=O)Nc3cccc(S(=O)(=O)O)c3)cc2c1	–
24	O=C(Nc1ccc2ccc(S(=O)(=O)Nc3cccc(C(=O)O)c3)cc2c1)Nc1ccc2ccc(S(=O)(=O)Nc3cccc(C(=O)O)c3)cc2c1	–
90	O=C(Nc1ccc2c(O)c(/N=N/c3ccc(/N=N/c4ccc(S(=O)(=O)O)cc4)cc3S(=O)(=O)O)c(S(=O)(=O)O)cc2c1)Nc1ccc2c(O)cc(S(=O)(=O)O)c(/N=N/c3ccc(/N=N/c4ccc(S(=O)(=O)O)cc4)cc3S(=O)(=O)O)c2c1	Activity [9]: inactive; Activity [10]: Dose-dependent effect
26	O=C(Nc1ccc2c(O)cc(S(=O)(=O)Nc3cccc(S(=O)(=O)O)c3)cc2c1)Nc1ccc2c(O)cc(S(=O)(=O)Nc3cccc(S(=O)(=O)O)c3)cc2c1	Activity [10]: Dose-dependent effect
43	O=C(Nc1ccc2c(O)cc(S(=O)(=O)Nc3ccc(O)c(C(=O)O)c3)cc2c1)Nc1ccc2c(O)cc(S(=O)(=O)Nc3ccc(O)c(C(=O)O)c3)cc2c1	–
54	O=C(Nc1ccc2ccc(S(=O)(=O)Nc3cccc(-c4nn[nH]n4)c3)cc2c1)Nc1ccc2ccc(S(=O)(=O)Nc3cccc(-c4nn[nH]n4)c3)cc2c1	–
41	O=C(Nc1ccc2ccc(S(=O)(=O)Nc3ccccc3C(=O)O)cc2c1)Nc1ccc2ccc(S(=O)(=O)Nc3ccccc3C(=O)O)cc2c1	–
18	O=C(Nc1ccc2c(O)cc(S(=O)(=O)Nc3ccc(Cl)c(C(=O)O)c3)cc2c1)Nc1ccc2c(O)cc(S(=O)(=O)Nc3ccc(Cl)c(C(=O)O)c3)cc2c1	–
